Consider eight compounds from ChEMBL document CHEMBL1125492, “The calanolides, a novel HIV-inhibitory class of coumarin derivatives from the tropical rainforest tree, Calophyllum lanigerum” (J Med Chem, 1992).

Series [1] concerns CEM-SS. Nature of the series: Concentration inhibiting HIV-1 induced cytopathic effects in human T-lymphoblastic cells(CEM-SS) and essentially halted HIV-1 replication. The format is functional, cell-based. The method in brief:
(§1)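 CEM-SS cells kept in phenol-red-free RPMI 1640 with 5% fetal bovine serum, 2 mM L-glutamine and 50 μg/mL gentamicin, seeded at 2.0×10^5 cells/mL. Infected with HIV-1 RF (HTLV-III_RF) or left uninfected. Compound dissolved in DMSO, diluted in medium (final DMSO ≤1%), tested over <0.1 to >10 μM. Incubated 6 days at 37 °C, 5% CO2. Viability read by XTT-tetrazolium; quadruplicate infected wells, duplicate uninfected wells.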
(In general: Cytopathic effects are the visible damage that an infection or toxin causes in cultured cells.)

Series [2] concerns CEM-SS cells (Homo sapiens). Nature of the series: Cytotoxicity against CEM-SS cells.
The nature of series [3]: Apparent in vitro therapeutic induces(TI) of the compound. It counts as ADME.
The subject of series [4] is CEM-SS. Nature of the series: Inhibition of HIV-1 replication in CEM-SS human lymphoblastoid cells in vitro. The format is functional, cell-based. The method in brief:
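CEM-SS cells infected with HIV-1 RF and treated with a concentration range for 6 days at 37 °C, 5% CO2 (final DMSO ≤1%). Cell-free supernatant assayed for viral reverse transcriptase activity, p24 antigen and syncytium-forming units. Values expressed as percent of infected, untreated controls; each point is the mean of at least quadruplicate determinations.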

For series [5], the system named is CEM-SS. Nature of the series: Potency to inhibit HIV-1 induced cytopathic effects in human T-lymphoblastic cells(CEM-SS) and essentially halted HIV-1 replication. The format is functional, cell-based. The method in brief:
as §1

For series [6], the system named is CEM-SS. Nature of the series: Maximum protection of human T-lymphoblastic cells(CEM-SS) from cytopathic effects of HIV-1 by the compound. The format is functional. The method in brief:
as §1

With `CCCc1cc(=O)oc2c3c(c4c(c12)OC(C)(C)C=C4)O[C@H](C)[C@H](C)C3=O`, the IC50 in the series with CEM-SS [1] is 27 µM.

Take `CCCc1cc(=O)oc2c3c(c4c(c12)OC(C)(C)C=C4)O[C@H](C)[C@@H](C)[C@@H]3O` [CALANOLIDE A]: the IC50 in series [2] was 16 µM; in the series with CEM-SS [1] it was 20 µM. The Therapeutic indices in series [3] is given as 200 TI. The EC50 in the series on CEM-SS [4] stood at 0.08 µM; with CEM-SS [5], 0.1 µM. This compound registered a Max protection with CEM-SS [6] of 100%.

Compound `CCCc1cc(=O)oc2c3c(c4c(c12)OC(C)(C)C=C4)O[C@H](C)[C@@H](C)[C@@H]3OC(C)=O` returned an IC50 in the series on CEM-SS [1] of 13 µM. Moreover, the Therapeutic indices in series [3] was 5 TI. The response in the series on CEM-SS [5] was half-maximal at 2.7 µM (EC50). In addition, in the series with CEM-SS [6], the Max protection was 100%.

In turn, `CCCC1CC(=O)Oc2c(C(=O)C(C)C(C)O)c(O)c3c(c21)OC(C)(C)C=C3` (stereo unspecified) [CALANOLIDE E2] yielded an IC50 with CEM-SS [1] of 25 µM.

For the compound `CCCc1cc(=O)oc2c3c(c4c(c12)OC(C)(C)C=C4)O[C@H](C)[C@@H](C)[C@H]3OC`, the IC50 in the series with CEM-SS [1] turned out to be 19 µM. Besides, the Max protection in the series on CEM-SS [6] stood at 35%.

In the series with CEM-SS [1], `CCCc1cc(=O)oc2c3c(c4c(c12)OC(C)(C)C=C4)O[C@H](C)[C@@H](C)[C@H]3O` [(+)-CALANOLIDE B] gave an IC50 of 15 µM. The Therapeutic indices in series [3] was found to be 37 TI. Also, the midpoint of the response in the series on CEM-SS [5], the EC50, lay at 0.4 µM. For the same compound, the Max protection with CEM-SS [6] was 100%.

In turn, `CCCc1cc(=O)oc2c3c(c4c(c12)OC(C)(C)C=C4)O[C@H](C)[C@H](C)[C@@H]3O` [CALANOLIDE C] came in with an IC50 in the series on CEM-SS [1] of 30 µM. The same compound gave a Max protection with CEM-SS [6] of 30%.

Take `CCCc1cc(=O)oc2c3c(c4c(c12)OC(C)(C)C=C4)O[C@H](C)[C@@H](C)[C@@H]3OC`: in the series with CEM-SS [1], the midpoint of inhibition, the IC50, lay at 21 µM.

What is called IC50 is the concentration that inhibits the measured activity by half. Usually EC50 stands for the concentration at which the effect is half-maximal.
